IDH1 mut inh – IDH1 R132H (human) inhibition; 70,000 compounds, 0.18% hits; AID 624101; inhibition, % at 10 µM; O75874; IDH1 R132H reductase, diaphorase/resazurin fluorescence, 60 min; in the data active = inhibition above about 34%; inconclusive = no clear call, values can overlap the other calls; inactive = below about 11%;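 note: 0% = DMSO and 100% = no enzyme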
T cruzi growth-1 – T. cruzi proliferation inhibition. T. cruzi beta-gal in NIH3T3, GalScreen luminescence, 90 h. 77,000 compounds, 5.9% hits. inhibition, % at 8.34 µM;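 active = mean inhibition above about 93%, with at least 55% of replicates each passing it, limit read from the data, passing the limit was not always enough; inconclusive = only one of those two conditions holds; inactive = neither condition holds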
KDM4C inh – KDM4C (human) demethylase inhibition. Q9H3R0. inhibition, % at 12.5 µM. 96,000 compounds, 0.15% hits. GST-KDM4C 2-372, H3K9me3 peptide, LANCE TR-FRET;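 active = mean replicate inhibition above about 25%, with at least 55% of replicates also reaching it, limit read from the data, passing the limit was not always enough; inconclusive = only one of those two conditions met; inactive = neither condition met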
Target sequence (Q9H3R0 2-372 limits assumed): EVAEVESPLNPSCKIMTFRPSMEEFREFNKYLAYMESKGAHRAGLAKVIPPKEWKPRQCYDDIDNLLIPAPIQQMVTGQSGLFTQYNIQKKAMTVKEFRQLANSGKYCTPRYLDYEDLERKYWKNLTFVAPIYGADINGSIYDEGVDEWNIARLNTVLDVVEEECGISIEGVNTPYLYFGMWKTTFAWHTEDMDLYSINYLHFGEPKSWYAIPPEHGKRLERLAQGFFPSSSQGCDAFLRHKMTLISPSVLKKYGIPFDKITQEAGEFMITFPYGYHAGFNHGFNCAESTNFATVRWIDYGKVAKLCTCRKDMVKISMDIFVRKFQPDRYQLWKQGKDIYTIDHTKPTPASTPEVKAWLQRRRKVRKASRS
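Test system: N-terminal GST-fused human GASC-1 (KDM4C) fragment, residues 2-372; quantity: GASC-1 enzyme at 10 nM final in reaction; dosing: single dose; schedule: 30 min demethylation and 1 h detection at room temperature; signal: LANCE TR-FRET, excitation 340 nm, emissions 618 and 671 nm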
Pf Dd2 growth – blocks growth of Plasmodium falciparum Dd2 parasites; 94,000 compounds, 2.3% hits; P. falciparum Dd2 growth, SYBR Green, 72 h; active compounds read low; activity change, % at 10 µM; in the data active = activity change below about -80%; inconclusive = no clear call, values can overlap the other calls
T cruzi growth-2 – Trypanosoma cruzi proliferation inhibition. shares compounds with T cruzi growth-1. T. cruzi beta-gal in NIH3T3, GalScreen luminescence, 90 h. inhibition, % at 8.35 µM. 5,600 compounds, 72% hits. AID 651739;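 active = mean replicate inhibition above about 95% and at least 55% of replicates individually reaching it, limit read from the data; inconclusive = only one of the two criteria is met; inactive = neither criterion is met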
T cruzi growth-3 – blocks T. cruzi growth in NIH3T3 host cells. shares compounds with T cruzi growth-1. T. cruzi beta-gal in NIH3T3, GalScreen luminescence, 90 h. inhibition, % at 2.09 µM. 5,600 compounds, 21% hits;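 active = mean inhibition above about 95%, with at least 55% of replicates also reaching it, limit read from the data; inconclusive = meets just one of the two conditions; inactive = meets neither condition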;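 note: plate controls were neutral control median for no effect and positive control median for full effect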
3T3 cytotox – cytotoxicity in mouse NIH/3T3 fibroblasts; NIH/3T3 viability, CellTiter-Glo ATP luminescence, 90 h; cytotoxicity (signal decrease), % at 8.35 µM; 5,600 compounds, 14% hits; shares compounds with T cruzi growth-1; AID 651742;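 active = mean signal decrease across replicates above about 35% based on untreated-well scatter, with enough replicates individually passing, limit read from the data; inconclusive = no rule stated though some were filed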;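 note: 0% = median of neutral control wells and 100% = median of positive control wells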
NIH3T3 tox 2 – cytotoxicity in mouse NIH/3T3 fibroblasts; inhibition, % at 24.9 µM; NIH/3T3 viability, CellTiter-Glo ATP luminescence, 90 h; 5,600 compounds, 56% hits; shares compounds with T cruzi growth-1; AID 651744;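 active = mean loss of cell viability signal at or above a set limit, and enough replicates individually reaching it; inconclusive = meets only the mean limit or only the replicate share; inactive = meets neither condition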;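 note: 0% = median of neutral control wells and 100% = median of positive control wells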
Numbers without * were called inactive; ? = inconclusive; . = no result shown. Compounds with a hit are over-represented: about 5.9% of the library has one in this group of screens.

SMILES	IDH1 mut inh	T cruzi growth-1	KDM4C inh	Pf Dd2 growth	T cruzi growth-2	T cruzi growth-3	3T3 cytotox	NIH3T3 tox 2
COc1ccccc1S(=O)(=O)N(C)C[C@H]1Oc2cc(/C=C/c3ccccc3)ccc2S(=O)(=O)N([C@H](C)CO)C[C@@H]1C	-0.3	131.2*	37.5*	-87.9*	106.3*	97.1*	18.1	25.5*
CCc1csc(N2[C@H](C#N)[C@H](c3ccc(-c4cccc(F)c4)cc3)[C@H]2CO)n1	.	88.5	-2.9	-8.9	.	.	.	.
O=C(COc1ccccc1Cl)Nc1ccc(C(=O)Nc2ccccc2C(=O)O)cc1	0.0	.	.	.	.	.	.	.
O=C(c1ccccn1)N1CC[C@@H]2[C@H](CO)Nc3ccc(C#Cc4cccnc4)cc3[C@@H]21	.	?	2.2	-54.2	30.3	24.0	12.5	?
COc1ccc(C#Cc2ccc3c(c2)[C@H]2[C@H](CCN2C(=O)CC2CC2)[C@H](CO)N3)cc1	.	?	-0.2	-22.1	98.2*	51.6	6.4	21.1
C[C@@H]1CCCCO[C@@H](CN(C)S(=O)(=O)c2ccc(F)cc2)[C@H](C)CN([C@@H](C)CO)C(=O)c2cc(NC(=O)Nc3ccc(F)cc3)ccc2O1	.	98.4*	-1.1	-44.5	104.9*	50.7	0.4	-5.3
COc1cccc(C(=O)NC(c2ccc(C)cc2)c2cc(Cl)c3cccnc3c2O)c1 (configuration not stated)	0.3	.	.	.	.	.	.	.
C[C@@H]1CN([C@@H](C)CO)S(=O)(=O)c2ccc(C#Cc3ccccc3)cc2O[C@H]1CN(C)C(=O)Nc1ccc2c(c1)OCO2	.	132.4*	-2.2	-72.8	97.6*	85.2	?	44.9*
COc1ccc(NC(=O)Nc2ccc3c(c2)C(=O)N([C@H](C)CO)C[C@@H](C)[C@H](CN(C)S(=O)(=O)c2ccc(Cl)cc2)OCCCC[C@@H](C)O3)cc1	1.0	115.2*	-0.5	-76.7	104.5*	101.1*	-5.4	17.9
C/C=C/c1ccc([C@H]2[C@@H](CO)N3CCCCN(C(=O)Nc4ccccc4F)C[C@@H]23)cc1	.	109.6*	-1.6	21.1	98.1*	51.6	-13.5	2.4
CS(=O)(=O)N(CC(=O)Nc1ccc(F)c(F)c1)c1ccc(Br)cc1	0.0	.	.	.	.	.	.	.
COCCNC(=O)C[C@@H]1C[C@H]2c3cc(NC(=O)Nc4ccc(C(F)(F)F)cc4)ccc3O[C@H]2[C@H](CO)O1	-0.1	123.2*	0.2	-67.7	42.3	-2.2	-14.0	-2.2
C[C@@H]1CN([C@H](C)CO)C(=O)c2cc(C#Cc3ccccc3)cnc2O[C@@H]1CN(C)C(=O)c1ccccn1	0.5	52.9	1.3	-0.2	.	.	.	.
COc1cccc(NC(=O)N(C)C[C@@H]2Oc3ncc(C#Cc4ccccc4)cc3C(=O)N([C@H](C)CO)C[C@H]2C)c1	-3.4	121.4*	.	-44.9	106.5*	111.3*	16.6	27.6*
COc1cc(O[C@@H]2O[C@H](CO)[C@@H](O)[C@H](O)[C@H]2O)cc2occ(-c3ccc(O)cc3)c(=O)c12	-0.4	.	.	.	.	.	.	.
COc1ccc(NC(=O)Nc2ccc3c(c2)C(=O)N([C@@H](C)CO)C[C@H](C)[C@@H](CN(C)C(=O)Nc2ccc(F)cc2)OCCCC[C@H](C)O3)cc1	.	109.5*	-1.7	-48.9	100.4*	62.3	5.4	-2.9
COCC#Cc1ccc2c(c1)O[C@@H](CN(C)CC1CCCC1)[C@H](C)CN([C@@H](C)CO)S2(=O)=O	-0.2	106.3*	-1.5	?	95.8*	45.5	20.5	104.3*
O=C(C[C@@H]1C[C@@H]2c3cc(NC(=O)c4ccc5c(c4)OCO5)ccc3O[C@@H]2[C@@H](CO)O1)NCc1cc(F)ccc1F	-1.9	98.7*	-0.3	-7.5	68.1	14.8	6.3	-1.9
C[C@@H]1CN([C@H](C)CO)S(=O)(=O)c2ccc(C#CC(C)(C)O)cc2O[C@H]1CN(C)C(=O)C1CC1	.	104.6*	-1.9	8.2	44.7	7.8	29.1	42.4*
Cc1c(NC(=O)CN(c2cc(Cl)ccc2Cl)S(C)(=O)=O)c(=O)n(-c2ccccc2)n1C	0.4	.	.	.	.	.	.	.
OC[C@H]1[C@H](c2ccc(C#Cc3ccccc3F)cc2)[C@H]2CN(Cc3cncnc3)CCCCN21	.	101.0*	-0.5	-14.0	107.8*	69.9	39.5*	102.9*
O=C(CNS(=O)(=O)c1cc(Cl)ccc1Cl)Nc1ccc(Oc2ccccc2)cc1	0.0	.	.	.	.	.	.	.
CN1C(=O)c2cc(NC(=O)c3ccc(F)c(F)c3)ccc2OC[C@H]2O[C@H](CC(=O)N[C@H]3CCN(Cc4ccccc4)C3)CC[C@@H]21	.	107.7*	-2.9	.	48.9	84.3	-15.4	-1.4
C[C@H](CO)N1C[C@H](C)[C@H](CN(C)C(=O)Nc2ccc3c(c2)OCO3)OCCCC[C@H](C)Oc2ccc(NS(=O)(=O)c3ccccc3)cc2C1=O	-1.6	101.3*	0.0	-35.0	107.0*	40.5	6.1	-4.9
O=C(c1cccc(F)c1)N1CC[C@@H]2[C@@H](CO)Nc3ccc(-c4cccc(F)c4)cc3[C@@H]21	.	15.7	-2.2	-20.3	.	.	.	.
SMILES	IDH1 mut inh	T cruzi growth-1	KDM4C inh	Pf Dd2 growth	T cruzi growth-2	T cruzi growth-3	3T3 cytotox	NIH3T3 tox 2
C[C@H](CO)N1C[C@H](C)[C@H](CN(C)S(=O)(=O)c2ccc(C#N)cc2)Oc2ncc(-c3cc4ccccc4o3)cc2C1=O	0.3	59.7	-2.2	-17.8	.	.	.	.
COc1ccc(C#Cc2ccc([C@H]3[C@H]4CN(S(=O)(=O)c5ccccc5)CCCCN4[C@H]3CO)cc2)cc1	.	106.9*	-1.4	-46.0	110.7*	99.1*	3.5	51.9*
O=C(NC[C@H]1N[C@H](CO)[C@@H]1c1ccc(C2=CCCCC2)cc1)c1cccc(F)c1	.	84.5	-3.6	-19.2	.	.	.	.
OC[C@@H]1[C@@H](c2ccc(/C=C/c3ccccc3)cc2)[C@H]2CN(Cc3ccncc3)CCCCN12	.	96.6*	4.0	-60.7	104.6*	51.4	46.5*	101.7*
CNC[C@@H]1Oc2cc(C#Cc3cccc(OC)c3)ccc2S(=O)(=O)N([C@H](C)CO)C[C@H]1C	-2.1	106.0*	0.4	-68.5	109.0*	84.3	17.4	103.2*
C[C@@H]1CN([C@@H](C)CO)S(=O)(=O)c2ccc(C#Cc3ccccc3)cc2O[C@@H]1CN(C)C(=O)Nc1ccc2c(c1)OCO2	-0.6	130.7*	9.3	?	106.9*	?	19.6	30.0*
C[C@@H]1CCCCO[C@@H](CN(C)Cc2ccc(C(F)(F)F)cc2)[C@@H](C)CN([C@H](C)CO)C(=O)c2cc(NS(=O)(=O)c3ccc(Cl)cc3)ccc2O1	.	108.2*	-0.7	-8.4	95.4*	110.1*	25.3	102.0*
O=C(C[C@@H]1C=C[C@H](NC(=O)Nc2ccccc2)[C@@H](CO)O1)NCc1cccc(F)c1	0.2	?	1.2	-0.9	-11.6	-0.9	-36.5	-19.4
COc1ccc2c3c([nH]c2c1)[C@@H](CO)N(Cc1cc(F)ccc1F)CC31CN(C(C)=O)C1	.	.	-0.2	-74.5	.	.	.	.
Cc1ccc(OCC(=O)Nc2ccc3c(c2)oc2ccccc23)cc1[N+](=O)[O-]	0.3	.	.	.	.	.	.	.
